Converted amounts (≈) assume the structure as drawn.
Assays:
Aspergillus niger = assay: Antifungal activity against Aspergillus niger; assay type: functional
Outline: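 Disk diffusion assay measuring growth inhibition of Aspergillus niger, run by an earlier published method. The zone of inhibition is reported as an area rather than a diameter.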

LX-1 = assay: Cytotoxicity against human LX1 cells after 72 hrs by MTS method; assay type: functional, cell-based; details: LX-1, 72 h
Outline: (§1)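 Cells grown in McCoy's 5A with 10% heat-inactivated fetal bovine serum and seeded 24 h before dosing. Serially diluted compound was added, then incubated 72 h at 37 °C. MTS with phenazine methosulfate was added for 3 h more, and absorbance at 492 nm gave survival relative to untreated controls. IC50 was taken from six-point curves (5-fold dilutions), each point in duplicate.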

HCT-116 = assay: Cytotoxicity against human HCT116 cells after 72 hrs by MTS method; assay type: functional, cell-based; details: HCT-116, 72 h; outline: as §1
A2780 = assay: Cytotoxicity against human A2780 cells after 72 hrs by MTS method; assay type: functional, cell-based; details: A2780, 72 h; outline: as §1
KB = assay: Cytotoxicity against human KB cells after 72 hrs by MTS method; assay type: functional, cell-based

## C[C@@H]1[C@H](O)[C@@H](C)/C=C/C=C/C=C/C=C/C=C/C=C/C=C/[C@H](O[C@@H]2O[C@H](C)[C@@H](O)[C@H](N)[C@@H]2O)C[C@@H]2O[C@](O)(C[C@@H](O)C[C@@H](O)[C@H](O)CC[C@@H](O)C[C@@H](O)CC(=O)O[C@H]1C)C[C@H](O)[C@H]2C(=O)O [AMPHOTERICIN B]
Aspergillus niger
  inhibition zone (IZ): 254 mm2

## CC[C@@]1(O)C(=O)OCc2c1cc1n(c2=O)Cc2cc3ccccc3nc2-1 [CAMPTOTHECIN]
LX-1
  IC50: 0.12 µM
HCT-116
  IC50: 0.009 µM
A2780
  IC50: 0.004 µM

## C=C/C(C)=C/C[C@]1(C)[C@H](C)C[C@H](O)[C@]23C(=C[C@@H](OC(=O)C(C)C)C[C@@H]12)[C@@H](OC(C)=O)O[C@H]3OC(C)=O [CASEARVESTRIN A]
KB
  EC50: 1.4 µg/mL (≈ 2.77 µM)
Aspergillus niger
  inhibition zone (IZ): 348 mm2
LX-1
  IC50: 0.54 µM
HCT-116
  IC50: 0.71 µM
A2780
  IC50: 0.82 µM

## C=C/C(C)=C/C[C@]1(C)[C@H](C)C[C@H](O)[C@]23C(=C[C@@H](OC(=O)C(C)CC)C[C@@H]12)[C@@H](OC(C)=O)O[C@H]3OC(C)=O (some centres undefined) [CASEARVESTRIN B]
KB
  EC50: 1.4 µg/mL (≈ 2.7 µM)
Aspergillus niger
  inhibition zone (IZ): 296 mm2
LX-1
  IC50: 0.2 µM
HCT-116
  IC50: 0.25 µM
A2780
  IC50: 0.32 µM

## C=C/C(C)=C/C[C@]1(C)[C@H](C)C[C@H](O)[C@]23C(=C[C@@H](OC(=O)CCCCC)C[C@@H]12)[C@@H](OC(C)=O)O[C@H]3OC(C)=O [CASEARVESTRIN C]
KB
  EC50: 0.34 µg/mL (≈ 0.638 µM)
Aspergillus niger
  inhibition zone (IZ): 177 mm2
LX-1
  IC50: 0.29 µM
HCT-116
  IC50: 0.26 µM
A2780
  IC50: 0.42 µM

Reference: ChEMBL document CHEMBL1159312, “Novel bioactive clerodane diterpenoids from the leaves and twigs of Casearia sylvestris” (J Nat Prod, 2002)
